This passage reports inhibition results from ChEMBL document CHEMBL1152193, “Structure-activity relationships of natural and non-natural amino acid-based amide and 2-oxoamide inhibitors of human phospholipase A(2) enzymes” (Bioorg Med Chem, 2008).

For orientation: inhibition means the drop in the measured response relative to a control, in per cent.

The target in assay [1] is T1, Cytosolic phospholipase A2 (Homo sapiens) (UniProt P47712).
T1 sequence (whole entry): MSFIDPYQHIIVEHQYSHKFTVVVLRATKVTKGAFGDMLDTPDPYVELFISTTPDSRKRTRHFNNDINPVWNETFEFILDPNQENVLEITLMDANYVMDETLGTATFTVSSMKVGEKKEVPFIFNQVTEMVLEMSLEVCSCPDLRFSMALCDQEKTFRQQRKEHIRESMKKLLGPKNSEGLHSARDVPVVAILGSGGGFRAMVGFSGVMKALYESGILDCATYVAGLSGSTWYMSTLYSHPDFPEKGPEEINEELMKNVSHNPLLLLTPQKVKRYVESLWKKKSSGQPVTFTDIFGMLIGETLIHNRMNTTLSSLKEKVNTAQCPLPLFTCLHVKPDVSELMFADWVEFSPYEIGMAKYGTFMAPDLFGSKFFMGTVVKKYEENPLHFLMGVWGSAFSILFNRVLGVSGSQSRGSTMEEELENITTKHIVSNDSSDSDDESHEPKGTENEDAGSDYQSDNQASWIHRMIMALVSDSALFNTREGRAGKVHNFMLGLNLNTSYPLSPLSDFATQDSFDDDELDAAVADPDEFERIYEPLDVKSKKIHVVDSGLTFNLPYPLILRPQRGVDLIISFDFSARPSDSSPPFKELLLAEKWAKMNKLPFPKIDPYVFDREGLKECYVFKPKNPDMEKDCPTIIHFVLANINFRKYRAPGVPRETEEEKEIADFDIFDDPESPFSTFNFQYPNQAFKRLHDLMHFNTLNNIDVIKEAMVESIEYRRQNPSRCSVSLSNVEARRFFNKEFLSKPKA
In words: Inhibition of human group 4A cytosolic Ca2+-dependent phospholipase A2 at 0.091 mole fraction by modified Dole assay. In a few lines:
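Buffer: 100 mM HEPES pH 7.5, 90 μM CaCl2, 2 mM DTT, 0.1 mg/ml BSA. Inhibitor present at 0.091 mole fraction of the total substrate interface; percent inhibition determined.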

Assay [2] addresses T2, 85/88 kDa calcium-independent phospholipase A2 (Homo sapiens) (UniProt O60733).
T2 sequence (whole entry): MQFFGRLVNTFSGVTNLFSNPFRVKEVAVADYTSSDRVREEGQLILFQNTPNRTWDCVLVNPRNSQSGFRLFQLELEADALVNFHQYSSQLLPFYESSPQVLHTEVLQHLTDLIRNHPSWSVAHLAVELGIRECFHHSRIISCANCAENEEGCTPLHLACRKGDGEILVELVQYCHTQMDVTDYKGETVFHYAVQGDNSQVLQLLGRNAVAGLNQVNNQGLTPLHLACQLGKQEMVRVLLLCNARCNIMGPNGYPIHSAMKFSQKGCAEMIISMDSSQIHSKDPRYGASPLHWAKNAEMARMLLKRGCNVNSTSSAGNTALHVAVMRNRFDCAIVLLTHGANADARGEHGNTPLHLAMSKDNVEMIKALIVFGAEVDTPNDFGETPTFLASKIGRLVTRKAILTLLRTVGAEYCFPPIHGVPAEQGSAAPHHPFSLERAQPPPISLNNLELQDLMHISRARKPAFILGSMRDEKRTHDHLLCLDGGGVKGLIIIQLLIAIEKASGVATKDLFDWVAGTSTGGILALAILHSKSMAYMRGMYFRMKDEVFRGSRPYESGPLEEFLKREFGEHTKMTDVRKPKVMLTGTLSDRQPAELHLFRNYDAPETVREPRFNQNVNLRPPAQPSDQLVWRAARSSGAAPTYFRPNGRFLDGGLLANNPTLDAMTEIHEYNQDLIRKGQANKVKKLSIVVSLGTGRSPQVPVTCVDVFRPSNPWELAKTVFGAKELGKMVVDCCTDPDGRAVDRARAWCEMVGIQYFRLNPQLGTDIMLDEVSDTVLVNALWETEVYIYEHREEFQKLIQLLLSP
In words: Inhibition of human group 6A cytosolic Ca(2+)-independent phospholipase A2 at 0.091 mole fraction by modified Dole assay.

In assay [3] the target is T3, Phospholipase A2 group V (Homo sapiens) (UniProt P39877).
T3 sequence (whole entry): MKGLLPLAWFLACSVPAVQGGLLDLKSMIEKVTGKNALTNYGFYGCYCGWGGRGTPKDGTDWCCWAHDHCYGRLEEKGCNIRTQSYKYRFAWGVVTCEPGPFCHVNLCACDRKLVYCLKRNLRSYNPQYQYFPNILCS
The experiment in a line: Inhibition of human group 5 Ca2+-dependent secretory phospholipase A2 at 0.091 mole fraction by modified Dole assay.

For the compound `COC(=O)CNC(=O)CCCCCCc1ccccc1`, the inhibition in assay [1], in assay [2] and in assay [3] was less than 25% throughout.

Turning to `CCCCCCCCCCCCCCC(=O)C(=O)NCC(=O)OCC`, the inhibition was 74% in assay [1], 62% in assay [2] and 62% in assay [3].

In the case of `CC(C)(C)OC(=O)CCNC(=O)C(=O)CCCCCCc1ccccc1`, the inhibition in assay [1] was 82%; in assay [2], 81%; in assay [3], 69%.

In the case of `CCCCCCCCCCCCCCC(=O)C(=O)Nc1ccc(C(=O)OCC)cc1`, the inhibition was 87% in assay [1], less than 25% in assay [2] and 78% in assay [3].

Take `CCCCCCCCCCCCCCC(=O)C(=O)NCCCCC(=O)OC(C)(C)C`: the inhibition in assay [1] was 74%; in assay [2] it was 62%; in assay [3] it was 72%.

As for `C=CCOC(=O)CCCNC(=O)C(=O)CCCCCCCCCCCCCC`, the inhibition in assay [1] came out at 53%; in assay [2] it was 63%; in assay [3], 38%.

Take `CCCCCCCCCCCCCCC(=O)C(=O)N[C@H](/C=C/C=C/C(=O)O)CCCC`: the inhibition in assay [1] was 85%; in assay [2], less than 25%; in assay [3] it was less than 25%.

Turning to `CCCCCCCCCCCCCCC(=O)C(=O)NCCC(=O)OC`, the inhibition in assay [1] is less than 25%; in assay [2] it was less than 25%; in assay [3], 48%.

On to `CCCCCCCCCCCCCCC(=O)C(=O)NCCCC(=O)CCCC`, for which the inhibition in assay [1] is 32%; in assay [2], less than 25%; in assay [3], less than 25%.

`CCCCCCCCCCCCCCC(=O)C(=O)N[C@@H](C)CCC(=O)OC(C)(C)C`: the inhibition came to 85% in assay [1], 72% in assay [2] and 87% in assay [3].

Regarding `CCCCCCCCCCCCCCC(=O)C(=O)NCCC(=O)OCC`, the inhibition in assay [1] was 44%; in assay [2] it was 51%; in assay [3] it was 59%.

As for `CCCCCCCCCCCCCCC(=O)C(=O)NCCCC(=O)OCc1ccccc1`, the inhibition in assay [1] is 35%; in assay [2] it was less than 25%; in assay [3] it was 38%.

Regarding `CCCCCCCCCCCCCCC(=O)C(=O)NCCCCOCC`, the results for the inhibition in assay [1], in assay [2] and in assay [3] were 62%, 51% and 64%, respectively.

Turning to `CCCC[C@H](CCC(=O)O)NC(=O)CCCCCCc1ccccc1`, the inhibition in assay [1] is less than 25%; in assay [2], less than 25%; in assay [3] it was 95%.

Consider `CCCCCCCCCCCCCCC(=O)C(=O)NCCC(=O)OC(C)(C)C`, for which the inhibition was 79% in assay [1], 54% in assay [2] and 72% in assay [3].

With `CCCCCCCCCCCCCCC(=O)C(=O)N[C@H](CCC(=O)OC)CC(C)C`, the results for the inhibition in assay [1], in assay [2] and in assay [3] were 83%, 65% and 65%, respectively.

For `CCCCCCCCCCCCCCC(=O)C(=O)N[C@H](/C=C/C=C/C(=O)OCC)CCCC`, the inhibition in assay [1] was determined as 64%; in assay [2], 74%; in assay [3], 52%.

`CCCCCCCCCCCCCCC(=O)C(=O)NCC(=O)OC(C)(C)C`: the values for the inhibition in assay [1], in assay [2] and in assay [3] were 80%, 53% and 82%, respectively.

Regarding `CCCC[C@@H](CCC(=O)O)NC(=O)CCCCCCc1ccccc1`, the inhibition in assay [1], in assay [2] and in assay [3] was less than 25% throughout.

With `CCCCCCCCCCCCCCC(=O)C(=O)NCC(=O)OC`, the inhibition in assay [1] was 62%; in assay [2] it was 45%; in assay [3], 52%.

As to `CC(C)(C)OC(=O)CCNC(=O)CCCCCCc1ccccc1`, the results for the inhibition in assay [1], in assay [2] and in assay [3] were 36%, 57% and 66%, respectively.

For the compound `CCCCCCCCCCCCCCC(=O)C(=O)N[C@@H](CCCC)CCCCC(=O)OCC`, the inhibition is 62% in assay [1], 66% in assay [2] and less than 25% in assay [3].

For `CCCCCCCCCCCCCCC(=O)C(=O)NCCCCC(=O)OCC`, the inhibition worked out at 31% in assay [1], 35% in assay [2] and 47% in assay [3].

On to `COC(=O)CNC(=O)C(=O)CCCCCCc1ccccc1`, for which the inhibition in assay [1] stood at 54%; in assay [2], 31%; in assay [3] it was 30%.

Consider `CCCCCCCCCCCCCCC(=O)C(=O)N[C@@H](CCCC)CCC(=O)OC`, for which the inhibition in assay [1] was 87%; in assay [2], 78%; in assay [3], 86%.

`CCCCCCCCCCCCCCC(=O)C(=O)NCCCCC(=O)OC`: the figures for the inhibition in assay [1], in assay [2] and in assay [3] were less than 25%, less than 25% and 42%, respectively.
